Data from ChEMBL document CHEMBL4406821, “Novel dual inhibitors targeting CDK4 and VEGFR2 synergistically suppressed cancer progression and angiogenesis” (Eur J Med Chem, 2019).
Active and inactive are the calls of the source. No cut-off for these calls is given here.

Assays:
[1] = biological target: Vascular endothelial growth factor receptor 2 (Homo sapiens, UniProt P35968); settings: HUVEC, 40 nM
[2] = biological target: Ephrin type-B receptor 3 (Homo sapiens) (UniProt P54753); test: Inhibition of recombinant human EPhB3 (599 to 920 residues) at 1 uM using poly (Glu, Tyr) 4:1 as substrate incubated for 40 mins in presence of [gamma-33P]-ATP by scintillation counting method relative to control
Ephrin type-B receptor 3 (Homo sapiens), sequence (P54753 whole entry, the tested form may be a part): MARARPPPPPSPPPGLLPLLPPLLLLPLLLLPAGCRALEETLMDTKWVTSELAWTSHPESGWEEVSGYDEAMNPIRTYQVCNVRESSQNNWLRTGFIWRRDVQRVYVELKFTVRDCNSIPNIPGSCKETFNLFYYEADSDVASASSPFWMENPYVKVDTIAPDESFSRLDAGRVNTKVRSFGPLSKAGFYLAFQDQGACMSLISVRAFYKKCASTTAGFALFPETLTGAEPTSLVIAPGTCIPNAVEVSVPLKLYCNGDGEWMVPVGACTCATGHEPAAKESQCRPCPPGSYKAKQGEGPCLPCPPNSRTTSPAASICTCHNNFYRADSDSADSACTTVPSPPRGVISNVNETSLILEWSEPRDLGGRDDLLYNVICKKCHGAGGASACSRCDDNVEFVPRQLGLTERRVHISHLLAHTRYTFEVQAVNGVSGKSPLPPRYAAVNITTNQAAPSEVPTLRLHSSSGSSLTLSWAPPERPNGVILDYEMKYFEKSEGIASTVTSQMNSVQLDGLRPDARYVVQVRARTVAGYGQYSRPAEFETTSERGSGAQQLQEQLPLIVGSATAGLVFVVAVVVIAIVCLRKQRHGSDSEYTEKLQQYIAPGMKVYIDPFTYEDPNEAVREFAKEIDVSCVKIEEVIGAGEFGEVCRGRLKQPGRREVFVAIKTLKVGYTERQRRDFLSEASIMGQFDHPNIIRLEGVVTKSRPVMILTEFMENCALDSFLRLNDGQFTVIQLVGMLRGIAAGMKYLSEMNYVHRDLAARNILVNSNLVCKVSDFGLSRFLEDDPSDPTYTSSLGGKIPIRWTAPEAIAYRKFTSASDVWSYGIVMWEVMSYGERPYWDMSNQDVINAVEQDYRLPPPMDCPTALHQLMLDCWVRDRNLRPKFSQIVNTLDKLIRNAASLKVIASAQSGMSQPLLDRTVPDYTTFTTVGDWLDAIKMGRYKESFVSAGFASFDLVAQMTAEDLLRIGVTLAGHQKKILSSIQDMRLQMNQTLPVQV

[3] = biological target: Serine/threonine-protein kinase ULK1 (Homo sapiens) (UniProt O75385); test: Inhibition of recombinant human ULK1 (1 to 314 residues) at 1 uM using casein as substrate incubated for 40 mins in presence of [gamma-33P]-ATP by scintillation counting method relative to control
In short: (§1)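 Tested at a single 1 uM in an outsourced commercial kinase-profiling panel, read as percent inhibition. Each value is the mean of two independent experiments.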

MDA-MB-231 = test: Induction of apoptosis in human MDA-MB-231 cells assessed as decrease in Rb phosphorylation incubated for 48 hrs by Western blot analysis; assay type: functional, cell-based
In short: (§2)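 Cells were treated for 48 h, washed three times with PBS, and lysed in RIPA buffer. Immunoblots used anti-Rb, anti-phospho-Rb, anti-Ki67 and anti-Bcl-2 (each 1:1000), with β-actin as loading control.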

[4] = biological target: RAC-gamma serine/threonine-protein kinase (Homo sapiens) (UniProt Q9Y243); test: Inhibition of recombinant human PKBgamma (117 to end residues) at 1 uM using GRPRTSSFAEGKK as substrate incubated for 40 mins in presence of [gamma-33P]-ATP by scintillation counting method relative to control
[5] = biological target: SRSF protein kinase 2 (Homo sapiens) (UniProt P78362); test: Inhibition of recombinant human SRPK2 (46 to end residues) at 1 uM using RSRSRSRSRSRSRSR as substrate incubated for 40 mins in presence of [gamma-33P]-ATP by scintillation counting method relative to control
HeLa = test: Induction of apoptosis in human HeLa cells assessed as decrease in Bcl2 expression at 40 to 80 nM incubated for 48 hrs by Western blot analysis; assay type: functional, cell-based
In short: as §2

[6] = biological target: Inhibitor of nuclear factor kappa-B kinase subunit epsilon (Homo sapiens) (UniProt Q14164); test: Inhibition of recombinant human full length IKKepsilon at 1 uM using casein as substrate incubated for 40 mins in presence of [gamma-33P]-ATP by scintillation counting method relative to control
[7] = biological target: Dual specificity protein kinase TTK (Homo sapiens) (UniProt P33981); test: Inhibition of recombinant human full length TTK at 1 uM using MBP as substrate incubated for 40 mins in presence of [gamma-33P]-ATP by scintillation counting method relative to control
[8] = Half life in Sprague-Dawley rat at 10 mg/kg, iv by HPLC-MS analysis; assay type: ADME, organism-based; settings: in vivo
In short: (§3)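 Rats fitted with jugular vein catheters for serial blood sampling. Compound dissolved in saline with 5% (v/v) DMSO and given as a single 10 mg/kg dose iv or po after an overnight fast, n = 5 per group. Plasma isolated at once and measured by HPLC with tandem MS detection. Parameters derived by noncompartmental fitting.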

[9] = biological target: Ribosomal protein S6 kinase alpha-3 (Homo sapiens) (UniProt P51812); test: Inhibition of recombinant human RSK2 (2 to end residues) at 1 uM using KKKNRTLSVA as substrate incubated for 40 mins in presence of [gamma-33P]-ATP by scintillation counting method relative to control
Ribosomal protein S6 kinase alpha-3 (Homo sapiens), sequence (P51812 whole entry, the tested form may be a part): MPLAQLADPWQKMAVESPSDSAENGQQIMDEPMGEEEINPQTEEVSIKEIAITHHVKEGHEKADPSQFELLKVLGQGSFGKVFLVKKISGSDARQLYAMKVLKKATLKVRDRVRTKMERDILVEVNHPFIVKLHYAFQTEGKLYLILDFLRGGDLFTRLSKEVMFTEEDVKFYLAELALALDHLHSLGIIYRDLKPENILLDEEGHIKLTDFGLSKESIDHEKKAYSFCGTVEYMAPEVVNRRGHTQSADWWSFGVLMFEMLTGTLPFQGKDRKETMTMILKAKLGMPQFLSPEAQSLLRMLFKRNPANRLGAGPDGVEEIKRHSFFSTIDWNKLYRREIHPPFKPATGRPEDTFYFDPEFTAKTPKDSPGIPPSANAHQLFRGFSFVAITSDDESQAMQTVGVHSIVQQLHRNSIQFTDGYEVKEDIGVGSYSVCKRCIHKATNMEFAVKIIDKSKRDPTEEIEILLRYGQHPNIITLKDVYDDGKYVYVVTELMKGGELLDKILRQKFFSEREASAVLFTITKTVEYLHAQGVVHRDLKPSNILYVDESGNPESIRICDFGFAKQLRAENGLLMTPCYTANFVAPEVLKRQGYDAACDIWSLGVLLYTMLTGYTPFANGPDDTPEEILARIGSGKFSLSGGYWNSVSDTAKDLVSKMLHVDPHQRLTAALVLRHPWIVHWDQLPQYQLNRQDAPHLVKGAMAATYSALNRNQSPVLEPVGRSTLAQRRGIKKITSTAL

[10] = biological target: Serine/threonine-protein kinase WNK2 (Homo sapiens) (UniProt Q9Y3S1); test: Inhibition of recombinant human WNK2 (166 to 489 residues) at 1 uM using myelin basic protein as substrate incubated for 40 mins in presence of [gamma-33P]-ATP by scintillation counting method relative to control
[11] = AUC (0 to t) in Sprague-Dawley rat at 10 mg/kg, po by HPLC-MS analysis; assay type: ADME, organism-based; settings: in vivo
In short: as §3

[12] = biological target: Receptor-interacting serine/threonine-protein kinase 1 (Homo sapiens) (UniProt Q13546); test: Inhibition of recombinant human RIPK1 (8 to 322 residues) at 1 uM using myelin basic protein as substrate incubated for 40 mins in presence of [gamma-33P]-ATP by scintillation counting method relative to control
[13] = biological target: Bone morphogenetic protein receptor type-2 (Homo sapiens) (UniProt Q13873); test: Inhibition of recombinant human BMPR2 (172 to 734 residues) at 1 uM using myelin ba as substrate incubated for 120 mins in presence of [gamma-33P]-ATP by scintillation counting method relative to control
Bone morphogenetic protein receptor type-2 (Homo sapiens), sequence (Q13873 whole entry, the tested form may be a part): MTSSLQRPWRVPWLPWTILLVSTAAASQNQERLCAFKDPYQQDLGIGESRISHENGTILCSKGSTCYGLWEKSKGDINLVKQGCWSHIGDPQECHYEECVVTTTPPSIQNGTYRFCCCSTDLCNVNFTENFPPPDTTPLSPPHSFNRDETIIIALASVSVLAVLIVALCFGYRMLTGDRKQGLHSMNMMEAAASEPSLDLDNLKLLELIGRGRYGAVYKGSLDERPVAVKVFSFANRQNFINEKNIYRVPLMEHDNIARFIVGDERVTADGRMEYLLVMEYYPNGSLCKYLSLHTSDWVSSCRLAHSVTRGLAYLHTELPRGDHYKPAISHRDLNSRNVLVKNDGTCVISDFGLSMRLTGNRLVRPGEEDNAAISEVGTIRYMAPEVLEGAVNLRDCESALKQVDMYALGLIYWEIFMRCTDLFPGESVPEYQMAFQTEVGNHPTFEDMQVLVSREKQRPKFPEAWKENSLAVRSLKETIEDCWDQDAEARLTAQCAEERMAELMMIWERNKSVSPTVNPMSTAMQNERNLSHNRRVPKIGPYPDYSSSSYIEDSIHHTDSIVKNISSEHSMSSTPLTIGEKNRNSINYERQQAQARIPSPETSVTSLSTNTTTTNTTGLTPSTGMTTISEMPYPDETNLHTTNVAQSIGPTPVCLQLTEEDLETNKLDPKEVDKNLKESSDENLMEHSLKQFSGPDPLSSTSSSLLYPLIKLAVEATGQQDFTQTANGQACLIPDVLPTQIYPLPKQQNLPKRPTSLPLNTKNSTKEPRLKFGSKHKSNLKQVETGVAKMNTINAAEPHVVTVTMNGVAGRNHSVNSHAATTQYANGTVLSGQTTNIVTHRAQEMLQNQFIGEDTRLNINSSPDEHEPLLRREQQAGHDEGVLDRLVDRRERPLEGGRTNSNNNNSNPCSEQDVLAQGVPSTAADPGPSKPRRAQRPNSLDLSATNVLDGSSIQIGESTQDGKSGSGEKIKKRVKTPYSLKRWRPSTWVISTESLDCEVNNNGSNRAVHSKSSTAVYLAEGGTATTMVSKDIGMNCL
In short: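 Kinase panel profiling at 1 μM performed by Eurofins KinaseProfiler; percent inhibition reported as mean of two independent experiments.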

[14] = biological target: Serine/threonine-protein kinase 10 (Homo sapiens) (UniProt O94804); test: Inhibition of recombinant human LOK (1 to 348 residues) at 1 uM using RLGRDKYKTLRQIRQ as substrate incubated for 40 mins in presence of [gamma-33P]-ATP by scintillation counting method relative to control
Serine/threonine-protein kinase 10 (Homo sapiens), sequence (O94804 whole entry, looked up, the tested form may be a part): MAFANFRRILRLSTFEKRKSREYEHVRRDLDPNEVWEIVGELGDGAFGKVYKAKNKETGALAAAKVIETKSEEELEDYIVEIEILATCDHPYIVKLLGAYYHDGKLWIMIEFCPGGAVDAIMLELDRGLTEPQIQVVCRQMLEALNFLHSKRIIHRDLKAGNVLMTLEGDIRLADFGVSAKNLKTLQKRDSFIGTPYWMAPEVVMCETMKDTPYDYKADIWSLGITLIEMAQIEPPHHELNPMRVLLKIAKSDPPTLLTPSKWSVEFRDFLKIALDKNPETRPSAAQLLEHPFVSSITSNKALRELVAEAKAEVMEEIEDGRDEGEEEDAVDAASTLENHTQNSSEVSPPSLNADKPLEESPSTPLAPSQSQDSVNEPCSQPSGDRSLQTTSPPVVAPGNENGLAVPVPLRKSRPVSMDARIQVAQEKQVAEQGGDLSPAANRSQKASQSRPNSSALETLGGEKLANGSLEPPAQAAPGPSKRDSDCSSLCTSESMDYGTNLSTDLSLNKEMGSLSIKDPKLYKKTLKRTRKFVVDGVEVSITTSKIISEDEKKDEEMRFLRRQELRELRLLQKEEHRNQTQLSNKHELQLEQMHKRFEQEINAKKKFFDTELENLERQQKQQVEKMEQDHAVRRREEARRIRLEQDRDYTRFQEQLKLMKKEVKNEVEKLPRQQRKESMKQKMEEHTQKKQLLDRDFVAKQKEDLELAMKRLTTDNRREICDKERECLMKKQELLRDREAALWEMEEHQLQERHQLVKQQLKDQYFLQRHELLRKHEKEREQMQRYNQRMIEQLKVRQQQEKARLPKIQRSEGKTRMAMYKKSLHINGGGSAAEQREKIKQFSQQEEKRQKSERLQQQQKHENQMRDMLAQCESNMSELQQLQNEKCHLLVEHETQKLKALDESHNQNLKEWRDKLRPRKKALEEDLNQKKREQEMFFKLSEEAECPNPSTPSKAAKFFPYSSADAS

[15] = Toxicity in NOD/SCID BALB/c mouse xenografted with human SiHa cells assessed as effect on blood parameter by measuring MPV at 40 mg/kg, po administered once two days for 4 times by hematology analyzer; assay type: organism-based; settings: in vivo
[16] = biological target: Dual specificity mitogen-activated protein kinase kinase 7 (Homo sapiens) (UniProt O14733); test: Inhibition of recombinant human MKK7beta (2 to end residues) at 1 uM using unactive JNK1a1 as substrate incubated for 40 mins in presence of [gamma-33P]-ATP by scintillation counting method relative to control
Dual specificity mitogen-activated protein kinase kinase 7 (Homo sapiens), sequence (O14733 whole entry, the tested form may be a part): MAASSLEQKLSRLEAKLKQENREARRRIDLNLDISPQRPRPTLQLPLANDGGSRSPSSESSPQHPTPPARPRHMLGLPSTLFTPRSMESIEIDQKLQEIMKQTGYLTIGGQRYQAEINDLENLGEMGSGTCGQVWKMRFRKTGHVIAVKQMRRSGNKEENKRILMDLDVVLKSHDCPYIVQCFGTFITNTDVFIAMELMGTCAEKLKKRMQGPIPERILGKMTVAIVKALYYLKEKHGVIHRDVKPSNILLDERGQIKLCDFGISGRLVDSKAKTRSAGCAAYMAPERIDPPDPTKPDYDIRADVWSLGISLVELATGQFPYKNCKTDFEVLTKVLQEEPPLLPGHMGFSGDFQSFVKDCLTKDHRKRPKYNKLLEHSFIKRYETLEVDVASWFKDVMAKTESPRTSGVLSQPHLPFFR

[17] = biological target: Fibroblast growth factor receptor 1 (Homo sapiens) (UniProt P11362); test: Inhibition of recombinant human FGFR1 (456 to 765 residues) at 1 uM using KKKSPGEYVNIEFG as substrate incubated for 40 mins in presence of [gamma-33P]-ATP by scintillation counting method relative to control
Fibroblast growth factor receptor 1 (Homo sapiens), sequence (P11362 22-822 limits assumed): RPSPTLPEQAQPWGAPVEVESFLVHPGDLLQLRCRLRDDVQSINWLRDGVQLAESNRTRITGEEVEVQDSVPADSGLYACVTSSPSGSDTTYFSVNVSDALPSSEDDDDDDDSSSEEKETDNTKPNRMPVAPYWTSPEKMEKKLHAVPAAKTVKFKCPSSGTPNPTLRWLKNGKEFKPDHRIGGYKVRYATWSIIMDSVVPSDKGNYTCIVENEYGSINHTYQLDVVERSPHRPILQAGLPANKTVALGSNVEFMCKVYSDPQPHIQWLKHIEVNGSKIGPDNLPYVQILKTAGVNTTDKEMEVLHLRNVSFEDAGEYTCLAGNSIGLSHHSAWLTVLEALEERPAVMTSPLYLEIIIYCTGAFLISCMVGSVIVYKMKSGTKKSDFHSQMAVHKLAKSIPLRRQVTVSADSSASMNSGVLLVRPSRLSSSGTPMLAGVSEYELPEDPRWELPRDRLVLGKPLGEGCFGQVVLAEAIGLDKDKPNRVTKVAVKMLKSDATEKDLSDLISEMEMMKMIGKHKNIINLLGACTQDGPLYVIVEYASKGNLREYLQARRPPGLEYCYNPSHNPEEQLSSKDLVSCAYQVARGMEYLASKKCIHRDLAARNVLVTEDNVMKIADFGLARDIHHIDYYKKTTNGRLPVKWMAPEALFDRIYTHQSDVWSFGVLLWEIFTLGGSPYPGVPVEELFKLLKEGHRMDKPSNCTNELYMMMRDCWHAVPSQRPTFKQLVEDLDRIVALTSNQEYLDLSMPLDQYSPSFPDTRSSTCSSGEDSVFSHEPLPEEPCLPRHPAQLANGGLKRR
In short: as §1

[18] = Volume of distribution in Sprague-Dawley rat at 10 mg/kg, iv by HPLC-MS analysis; assay type: ADME, organism-based; settings: in vivo
[19] = biological target: Serine/threonine-protein kinase PAK 5 (Homo sapiens) (UniProt Q9P286); test: Inhibition of recombinant human PAK5 (425 to end residues) at 1 uM using RRRLSFAEPG as substrate incubated for 40 mins in presence of [gamma-33P]-ATP by scintillation counting method relative to control
[20] = biological target: Ribosomal protein S6 kinase alpha-2 (Homo sapiens) (UniProt Q15349); test: Inhibition of recombinant human full length RSK3 at 1 uM using KKKNRTLSVA as substrate incubated for 40 mins in presence of [gamma-33P]-ATP by scintillation counting method relative to control
[21] = biological target: Tyrosine-protein kinase receptor TYRO3 (Homo sapiens) (UniProt Q06418); test: Inhibition of recombinant human RSE (451 to end residues) at 1 uM using KVEKIGEGTYGVVYK as substrate incubated for 40 mins in presence of [gamma-33P]-ATP by scintillation counting method relative to control

COc1cc2nccc(Oc3ccc(NC(=O)C4(C(=O)Nc5ccc(F)cc5)CC4)cc3)c2cc1OC [CABOZANTINIB]
inhibition [1]: Active

Cc1ccc(NC(=O)C2(C(=O)Nc3ccc(Nc4ncc(F)c(-c5cc(F)c6nc(C)n(C(C)C)c6c5)n4)cc3)CC2)cc1
inhibition [2]: 2% | inhibition [3]: 0% | Activity (MDA-MB-231): Dose-dependent effect | inhibition [4]: 64% | inhibition [5]: 17% | Activity (HeLa): Active | inhibition [6]: 47% | inhibition [7]: 65% | half-life [8]: 2 h | inhibition [9]: 19% | inhibition [10]: 47% | AUC(0-t) [11]: 6000 ng·h/mL | inhibition [12]: 15% | inhibition [13]: 78% | inhibition [14]: 93% | Activity [15]: Non-Toxic | inhibition [16]: 13% | inhibition [17]: 0% | Vd [18]: 2 L/kg | inhibition [19]: 28% | inhibition [20]: 26% | inhibition [21]: 66%
